Assay results of several laboratories.
Protocols differ between the studies behind these lines.
Target: Phosphatidylinositol 4-phosphate 5-kinase type-1 gamma (PIP5K1C, Homo sapiens, UniProt O60331)

SMILES	read-out	action	technique	tested at	measurement	value
COc1ccc2oc(-c3ccc4nc(N)oc4c3)c/c(=N\c3ccccc3NC(=O)CCN)c2c1	binding	–	–	1 µM	remaining binding	102%
COc1ccc2[nH]c3c4[nH]c5ccc(OC)cc5c4c4c(c3c2c1)C(=O)NC4=O	binding	–	–	1 µM	remaining binding	81%
CCCCC(=O)Nc1ccc(-c2ccc3ncn(CCC)c(=O)c3c2)cn1	binding	–	competition with immobilised ligand	0.5 µM	remaining binding	96%
CC#CC(=O)N1CCC[C@H]1c1nc(-c2ccc(C(=O)Nc3ccccn3)cc2)c2c(N)nccn12	enzyme activity	inhibitor	–	1 µM	inhibition	0%
C1=C/COCc2cc(ccc2OCCN2CCCC2)Nc2nccc(n2)-c2cccc(c2)COC/1	binding	–	–	0.1 µM	remaining binding	60%
CO[C@@H]1[C@H](N(C)C(=O)c2ccccc2)C[C@H]2O[C@]1(C)n1c3ccccc3c3c4c(c5c6ccccc6n2c5c31)C(=O)NC4	enzyme activity	inhibitor	–	1 µM	inhibition	11%
Cc1ccc(NC(=O)c2ccnc(C(F)(F)F)c2)cc1-c1cc(OCCO)nc(N2CCOCC2)c1	binding	–	–	1 µM	remaining binding	98%
CC(C)S(=O)(=O)c1ccc2nccc(Nc3ccc4sc(C5CCCC5)nc4c3)c2c1	enzyme activity	inhibitor	–	1 µM	activity vs control	105%
